What all share (type): functional
What all share (conditions): route oral

The test system of experiment [1] is Rattus norvegicus. In words: Inhibition of Zymosan-induced rat's paw edema(ZPE) after peroral administration of 100 mg/kg dose. The gist of the method:
(§1)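 Male Wistar rats (about 150 g) were dosed orally with compound suspended in 5% arabic gum, 1 h before a subplantar hind-paw injection of 0.1 mL saline. The irritant was 1% zymosan for 33 or 1% λ-carrageenin for 34. Paw volume was measured by plethysmograph before dosing and at 4 h (zymosan) or 3 h (carrageenin). Swelling is relative to initial volume, as mean ± SEM. % inhibition is versus the control group's mean swelling.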

Experiment [2] deals with Rattus norvegicus. In words: Compound was tested for the inhibition of rat reversed passive Arthus pleurisy after peroral administration of 100 mg/kg dose at 3.02*10e6 no of cells with 3.37*10e cells of control. The method in brief: (§2)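 Male Wistar rats (about 250 g) were given compound orally before the antiserum. Under ether anesthesia, 0.2 mL rabbit anti-egg albumin antiserum was injected intrapleurally. After 30 min, egg albumin (15 mg/100 g body weight in 0.1 mL saline) was given iv. Rats were killed 4.5 h later and the thoracic cavity was rinsed with 5 mL saline. Exudate volume and infiltrated cell number were measured, with inhibition % versus controls as mean ± SEM.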

Experiment [3] relates to Rattus norvegicus. In words: Inhibition of carrageenan-induced rat's paw edema (CPE) after peroral administration of 100 mg/kg dose. The method in brief: as §1
In experiment [4] the test system is Rattus norvegicus. In words: Antiinflammatory activity on Carrageenan rat's paw edema(CPE) after peroral administration of 100 mg/kg dose with control swelling of 65.6%. (Carrageenan injected into the paw causes an acute inflammation.)
Experiment [5] has as its system Rattus norvegicus. As to the kind of experiment: Antiinflammatory activity on Zymosan-induced rat's paw edema(ZPE) after peroral administration of 100 mg/kg dose with control swelling of 61.0%. The method in brief:
(§3)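 Male Wistar rats weighing about 150 g were dosed orally with compound suspended in 5% arabic gum. 1 h later, 1% zymosan in 0.1 mL saline was injected subplantarly into the hind paw. Paw volume was measured by plethysmograph before dosing and 4 h after zymosan, with edema as the volume difference. Inhibition % was derived from mean swelling versus the control group.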

Experiment [6] concerns Rattus norvegicus. In words: Compound was tested for the inhibition of rat reversed passive Arthus pleurisy after peroral administration of 100 mg/kg dose at 0.43 mL of exudate volume with 0.46 mL of control (injected intrapleurally). The gist of the method: as §2
In experiment [7] the test system is Rattus norvegicus. In words: Compound was tested for the inhibition of rat reversed passive Arthus pleurisy after peroral administration of 100 mg/kg dose at 0.66 mL of exudate volume with 0.82 mL of control (injected intrapleurally). The method in brief: as §2
In experiment [8] the test system is Rattus norvegicus. In words: Antiinflammatory activity on Carrageenan rat's paw edema(CPE) after peroral administration of 100 mg/kg dose with control swelling of 73.7%.
Experiment [9] deals with Rattus norvegicus. As to the kind of experiment: Compound was tested for the inhibition of rat reversed passive Arthus pleurisy after peroral administration of 100 mg/kg dose at 5.76*10e6 no of cells with 7.4*10e6 cells of control. The gist of the method:
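Male Wistar rats (about 250 g) under ether received 0.2 mL rabbit anti-egg-albumin antiserum intrapleurally. Thirty min later they got 15 mg EA/100 g body weight in 0.1 mL saline iv. Compounds were given orally beforehand. Rats were killed 4.5 h after induction and the thoracic cavity rinsed with 5 mL saline. Exudate volume and infiltrated cell count were read as mean ± SE. % inhibition is versus control.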

In experiment [10] the test system is Rattus norvegicus. As to the kind of experiment: Compound was tested for the inhibition of rat reversed passive Arthus pleurisy after peroral administration of 100 mg/kg dose at 3.02*10e6 no of cells with 3.86*10e6 cells of control. The method in brief: as §2
For experiment [11], the system named is Rattus norvegicus. In words: Antiinflammatory activity on Zymosan-induced rat's paw edema(ZPE) after peroral administration of 100 mg/kg dose with control swelling of 71.7%. The gist of the method: as §3
Experiment [12] relates to Rattus norvegicus. As to the kind of experiment: Antiinflammatory activity on Carrageenan rat's paw edema(CPE) after peroral administration of 100 mg/kg dose with control swelling of 64.2%.
Experiment [13] deals with Rattus norvegicus. As to the kind of experiment: Compound was tested for the inhibition of rat reversed passive Arthus pleurisy after peroral administration of 100 mg/kg dose at 0.65 mL of exudate volume with 0.86 mL of control (injected intrapleurally). The gist of the method:
as §2

Experiment [14] relates to Rattus norvegicus. In words: Compound was tested for the inhibition of rat reversed passive Arthus pleurisy after peroral administration of 100 mg/kg dose at 0.42 mL of exudate volume with 0.52 mL of control (injected intrapleurally). The gist of the method: as §2
The test system of experiment [15] is Rattus norvegicus. In words: Antiinflammatory activity on Zymosan-induced rat's paw edema(ZPE) after peroral administration of 100 mg/kg dose with control swelling of 72.9%. The gist of the method:
as §3

Experiment [16] deals with Rattus norvegicus. In words: Compound was tested for the inhibition of rat reversed passive Arthus pleurisy after peroral administration of 100 mg/kg dose at 2.23*10e6 no of cells with 2.28*10er cells of control. The gist of the method: as §2
Experiment [17] relates to Rattus norvegicus. In words: Compound was tested for the inhibition of rat reversed passive Arthus pleurisy after peroral administration of 100 mg/kg dose at 3.36*10e6 no of cells with 3.86*10e6 cells of control. The gist of the method:
as §2

Experiment [18] deals with Rattus norvegicus. In words: Antiinflammatory activity on Zymosan-induced rat's paw edema(ZPE) after peroral administration of 100 mg/kg dose with control swelling of 85.5%. The method in brief: as §3
Experiment [19] relates to Rattus norvegicus. As to the kind of experiment: Antiinflammatory activity on Carrageenan rat's paw edema(CPE) after peroral administration of 100 mg/kg dose with control swelling of 90.0%.
For experiment [20], the system named is Rattus norvegicus. As to the kind of experiment: Compound was tested for the inhibition of rat reversed passive Arthus pleurisy after peroral administration of 100 mg/kg dose at 0.66 mL of exudate volume with 0.79 mL of control (injected intrapleurally). The gist of the method:
as §2

In general, inhibition in vivo refers to the relative decrease from the control value, in per cent. Take `O=C(NN1CCOCC1)c1c(O)c2cccnc2n(-c2ccccc2)c1=O`: the inhibition in vivo at 100 mg/kg with Rattus norvegicus [1] was -8.5%; in the experiment with Rattus norvegicus [2] it was 10.4%; in the experiment with Rattus norvegicus [3] it was -26.2%; in the experiment on Rattus norvegicus [6], 14.6%. Also, the results for the Swelling with Rattus norvegicus [4] and in the experiment with Rattus norvegicus [5] were 82.8% and 66.2%, respectively.
For the compound `COc1ccc(NC(=O)c2c(O)c3cccnc3n(-c3ccccc3)c2=O)cn1`, the inhibition in vivo at 100 mg/kg is 13.1% with Rattus norvegicus [1], 19.5% in the experiment on Rattus norvegicus [7], -10.2% in the experiment with Rattus norvegicus [3] and 22.2% in the experiment with Rattus norvegicus [9]. Moreover, the Swelling in the experiment on Rattus norvegicus [8] came out at 72.3%; in the experiment on Rattus norvegicus [5], 53%.
`Cc1cccc(NC(=O)c2c(O)c3cccnc3n(-c3ccccc3)c2=O)c1`: the inhibition in vivo at 100 mg/kg in the experiment on Rattus norvegicus [1] is 14.2%; with Rattus norvegicus [10], 28.5%; with Rattus norvegicus [3], 4.5%; with Rattus norvegicus [13], 27.3%. Further, the Swelling turned out to be 61.5% with Rattus norvegicus [11] and 61.3% in the experiment on Rattus norvegicus [12].
Regarding `CNC(=O)c1c(O)c2cccnc2n(-c2ccccc2)c1=O`, the inhibition in vivo at 100 mg/kg with Rattus norvegicus [1] came out at 9.6%; in the experiment with Rattus norvegicus [3], 21%; with Rattus norvegicus [14], 22.3%; in the experiment with Rattus norvegicus [16], 3.2%. In addition, the Swelling with Rattus norvegicus [15] is recorded as 65.9%; in the experiment on Rattus norvegicus [12], 50.7%.
Consider `O=C(Nc1cccc([N+](=O)[O-])c1)c1c(O)c2cccnc2n(-c2ccccc2)c1=O`, for which the inhibition in vivo at 100 mg/kg in the experiment with Rattus norvegicus [17] was determined as 15.4%; with Rattus norvegicus [1], 5.7%; in the experiment on Rattus norvegicus [3], 7.4%; with Rattus norvegicus [20], 19.1%. Moreover, the values for the Swelling with Rattus norvegicus [18] and in the experiment with Rattus norvegicus [19] were 80.6% and 83.6%, respectively.

Source of the values: ChEMBL document CHEMBL1126267, “A novel synthesis and potent antiinflammatory activity of 4-hydroxy-2(1H)-oxo-1-phenyl-1,8-naphthyridine-3-carboxamides” (1992).
